For six compounds, IC50, fold change (FC) and AC50 results are on record in ChEMBL document CHEMBL1144159, “Impacts of baicalein analogs with modification of the 6th position of A ring on the activity toward NF-kappaB-, AP-1-, or CREB-mediated transcription” (Bioorg Med Chem Lett, 2008).

For orientation: IC50 means the point on the concentration scale where inhibition reaches its midpoint. Low values mean inhibition by little substance, high ones a need for much substance. What is called AC50 is the midpoint of the concentration-response curve, whichever way the signal moves. Higher therefore signals weaker potency.

The subject of assay [1] is KB. The assay is described as follows: Cytotoxicity against multi-drug resistant human KB cells overexpressing mdr1 after 3 days. It counts as functional, cell-based. The note with it: 72 h. In outline: (§1)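 KB cells and their multidrug-resistant KB/MDR subline overexpressing mdr1, incubated with compound for 3 days (doubling time about 20–24 h). Growth inhibition is given as IC50, the concentration inhibiting 50% of cell growth. Values are the mean of three independent experiments.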

The target of assay [2] is Transcription factor Jun (Homo sapiens) (UniProt P05412). Put plainly: Effect on transcriptional activity of AP1 transfected in human Hep G2 cells after 1 hr by luciferase reporter gene assay relative to control. It counts as cell-based. The note with it: HepG2. The essentials: (§2)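 HepG2 lines stably carrying luciferase reporters (NF-κB-luc, AP-1-luc, CRE-luc) were pretreated with a range of compound concentrations for 1 h, then incubated 4 h with or without stimulus: TNFα for NF-κB, TPA for AP-1, forskolin for CREB. Luciferase activity is expressed as % of the drug-free control, with or without stimulus. Amax is the maximal fold activity versus control; AC50 is the concentration giving 50% of maximal activity. Mean ± SD of ≥3 independent experiments.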

The target in assay [3] is Cyclic AMP-responsive element-binding protein 1 (Homo sapiens) (UniProt P16220). The assay is described as follows: Effect on transcriptional activity of CREB transfected in human Hep G2 cells after 1 hr by luciferase reporter gene assay relative to control. As to conditions: HepG2. It counts as cell-based. In outline: as §2
Background: Reporter assays use an easily measured gene product as a stand-in for the process of interest.

The subject of assay [4] is HepG2. Put plainly: Effect on transcriptional activity of NF-kappaB transfected in human Hep G2 cells after 1 hr by luciferase reporter gene assay relative to control. It counts as cell-based. In outline: as §2
In assay [5] the test system is HepG2. The assay is described as follows: Effect on transcriptional activity of NF-kappaB transfected in TNF-alpha-stimulated human Hep G2 cells after 4 hrs by luciferase reporter gene assay relative to control. It counts as cell-based. In outline:
as §2

The target in assay [6] is Cyclic AMP-responsive element-binding protein 1 (Homo sapiens) (UniProt P16220). The assay is described as follows: Effect on transcriptional activity of CREB transfected in forskolin-stimulated human Hep G2 cells after 4 hrs by luciferase reporter gene assay relative to control. It counts as cell-based. As to conditions: HepG2. In outline:
as §2

The target of assay [7] is Transcription factor Jun (Homo sapiens) (UniProt P05412). The assay is described as follows: Effect on transcriptional activity of AP1 transfected in TPA-stimulated human Hep G2 cells after 4 hrs by luciferase reporter gene assay relative to control. It counts as cell-based. As to conditions: HepG2. The essentials:
as §2

The nature of assay [8]: Effect on transcriptional activity of NF-kappaB transfected in human Hep G2 cells after 1 hr by luciferase reporter gene assay. It counts as cell-based. As to conditions: HepG2, 1 h. The essentials: as §2
Assay [9] can be described thus: Effect on transcriptional activity of NF-kappaB transfected in TNF-alpha-stimulated human Hep G2 cells after 4 hrs by luciferase reporter gene assay. It counts as cell-based. The note with it: HepG2, 4 h. In outline:
as §2

For assay [10], the system named is KB. Put plainly: Cytotoxicity against human KB cells after 3 days. It counts as functional, cell-based. The note with it: 72 h. The essentials:
as §1

Transcription factor Jun (Homo sapiens), sequence (P05412 whole entry): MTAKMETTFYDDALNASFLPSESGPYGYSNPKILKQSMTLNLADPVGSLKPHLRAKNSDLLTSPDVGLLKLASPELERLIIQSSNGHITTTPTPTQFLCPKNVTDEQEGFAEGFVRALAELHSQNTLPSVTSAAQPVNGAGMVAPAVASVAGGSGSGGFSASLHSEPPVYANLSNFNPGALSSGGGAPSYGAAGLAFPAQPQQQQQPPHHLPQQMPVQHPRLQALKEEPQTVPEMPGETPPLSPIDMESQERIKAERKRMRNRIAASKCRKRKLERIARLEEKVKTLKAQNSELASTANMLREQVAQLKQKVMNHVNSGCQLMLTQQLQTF
Cyclic AMP-responsive element-binding protein 1 (Homo sapiens), sequence (P16220 whole entry): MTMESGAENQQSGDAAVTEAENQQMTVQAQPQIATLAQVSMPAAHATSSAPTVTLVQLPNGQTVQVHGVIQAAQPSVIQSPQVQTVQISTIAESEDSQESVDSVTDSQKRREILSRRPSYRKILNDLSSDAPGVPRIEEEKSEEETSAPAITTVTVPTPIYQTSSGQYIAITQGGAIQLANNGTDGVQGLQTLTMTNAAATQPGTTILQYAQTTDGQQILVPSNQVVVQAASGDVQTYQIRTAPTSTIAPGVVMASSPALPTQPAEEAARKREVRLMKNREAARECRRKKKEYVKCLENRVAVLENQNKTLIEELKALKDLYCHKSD

In the assay with KB [1], `CCCOc1c(O)cc2oc(-c3ccccc3)cc(=O)c2c1O` gave a concentration for half-maximal inhibition (IC50) greater than 100 µM. Besides, the fold change (FC) was determined as 1.43 in [2]; 1.59 in assay [3]; 1.81 in the assay with HepG2 [4]; 1.36 with HepG2 [5]; 7.35 in [6]; 1.05 in assay [7].

`CC(=O)Oc1c(O)cc2oc(-c3ccccc3)cc(=O)c2c1O`: the midpoint of inhibition in the assay on KB [1], the IC50, lay at 61.6 µM. Besides, the fold change (FC) in assay [2] stood at 1.44; in assay [3], 2.04; with HepG2 [4], 6.62; in the assay with HepG2 [5], 3.47; in [6], 5.21; in assay [7], 1.18. The AC50 in assay [8] and in assay [9] was 2.2 µM each time.

On to `O=c1cc(-c2ccccc2)oc2cc(O)c(OCc3ccccc3)c(O)c12`, for which the IC50 in the assay on KB [1] is 3.2 µM. Besides, the fold change (FC) in assay [2] was 1.36; in assay [3] it was 1.31; in the assay on HepG2 [4], 2.08; in the assay on HepG2 [5], 1.47; in [6], 7.69; in [7] it was 0.85. Also, the activity in [8] was half-maximal at 0.5 µM (AC50).

Regarding `COc1c(O)cc2oc(-c3ccccc3)cc(=O)c2c1O` [OROXYLIN A], the IC50 worked out at 16.1 µM in the assay with KB [1] and 31.1 µM in the assay on KB [10]. The fold change (FC) in assay [2] is 1.41; in assay [3], 1.28; with HepG2 [4], 4.12; with HepG2 [5], 2.5; in assay [6] it was 2.61; in [7] it was 1.27. The figures for the AC50 in assay [8] and in assay [9] were 4.8 µM and 5 µM, respectively.

Regarding `O=c1cc(-c2ccccc2)oc2cc(O)c(O)c(O)c12` [BAICALEIN], it took 87.1 µM to reach half-maximal inhibition in the assay with KB [1] (IC50). Moreover, the fold change (FC) was 1.44 in assay [2]; 1.35 in [3]; 4.92 in the assay on HepG2 [4]; 3.35 in the assay on HepG2 [5]; 2.2 in assay [6]; 1.26 in assay [7]. The values for the AC50 in assay [8] and in [9] were 8.3 µM and 8.6 µM, respectively.

Take `CCOc1c(O)cc2oc(-c3ccccc3)cc(=O)c2c1O`: half-maximal inhibition in the assay with KB [1] (IC50) required 17.5 µM. For the same compound, the fold change (FC) was 1.35 in assay [2]; 1.81 in [3]; 2.92 in the assay on HepG2 [4]; 1.27 in the assay on HepG2 [5]; 14.5 in assay [6]; 1.21 in assay [7]. The half-maximal activity concentration (AC50) in assay [8] amounted to 0.7 µM.
